sPLA2-III inh: Blocks human group III sPLA2 activity; Q9NZ20; QFRET BODIPY PC-A2 liposome hydrolysis, fluorescence; inhibition, % at 12.2 µM; 370,000 tested, 0.56% active; AID 743126;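 active means inhibition above mean plus 3 SD of compounds lying within the high and low control bounds, cut at about 19% in these data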;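 further: 0% = median of test compound wells and 100% = no enzyme DMSO wells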
PLCb3 inh: PLC-beta3 (human) inhibition, primary screen; Q01970; Purified PLC-beta3, fluorogenic substrate, fluorescence; inhibition, % at 12.2 µM; 370,000 tested, 0.18% active; AID 720704; in the data active means inhibition above about 11%;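 further: 0% = median of compound wells on plate and 100% = full blocker control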
PLCg1 inh: PLC-gamma1 (human) inhibition, primary screen. purified PLC-gamma1, fluorogenic substrate, fluorescence. inhibition, % at 12.2 µM. 370,000 tested, 0.84% active. AID 720700
DAGLB inhibitor: blocks human DAGLB lipase activity; Q8NCG7; AID 504411; HEK293T DAGLB membrane lysate, EnzChek fluorogenic substrate; inhibition, % at 5.17 µM; 340,000 tested, 0.059% active; in the data active means inhibition above about 34%;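 further: 0% = enzyme with vehicle and 100% = wells lacking enzyme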
Target sequence (Q8NCG7 whole entry, looked up): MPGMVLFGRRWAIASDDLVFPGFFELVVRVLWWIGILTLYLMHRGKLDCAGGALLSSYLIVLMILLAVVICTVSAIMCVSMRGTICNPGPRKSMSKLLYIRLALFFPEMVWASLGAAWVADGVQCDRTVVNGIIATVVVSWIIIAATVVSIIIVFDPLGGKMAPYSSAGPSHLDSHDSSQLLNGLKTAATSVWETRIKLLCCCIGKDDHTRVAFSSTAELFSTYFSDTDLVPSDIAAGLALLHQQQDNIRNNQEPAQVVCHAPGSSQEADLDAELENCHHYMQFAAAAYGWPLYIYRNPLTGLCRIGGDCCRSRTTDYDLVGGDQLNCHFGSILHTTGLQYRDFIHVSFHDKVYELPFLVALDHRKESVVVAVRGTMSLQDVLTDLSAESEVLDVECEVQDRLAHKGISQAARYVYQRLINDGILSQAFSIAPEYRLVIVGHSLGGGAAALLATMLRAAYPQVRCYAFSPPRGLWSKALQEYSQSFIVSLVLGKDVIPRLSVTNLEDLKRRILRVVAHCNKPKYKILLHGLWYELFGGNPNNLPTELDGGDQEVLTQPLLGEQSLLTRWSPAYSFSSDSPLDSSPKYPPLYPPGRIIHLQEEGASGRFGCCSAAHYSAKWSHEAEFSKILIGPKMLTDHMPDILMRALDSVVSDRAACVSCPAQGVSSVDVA
Tb MetRS inh: Trypanosoma brucei MetRS inhibition. purified T. brucei MetRS, ATP depletion, Kinase-Glo luminescence. 360,000 tested, 0.4% active. inhibition, % at 11.9 µM;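 active means inhibition above a per-plate cutoff of the control wells' mean inhibition plus 3 SD, cut at about 5.5% in these data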;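 further: 0% = DMSO wells median and 100% = median of wells with control inhibitor compound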
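Material: T. brucei methionyl-tRNA synthetase, purified; reagent: substrates ATP, L-methionine and bulk Escherichia coli tRNA; dosing: 11.9 µM single point; timing: 15 min plus 2 h at 25 °C; detection: luminescence of leftover ATP; evaluation: % inhibition; control set: DMSO-only wells as low control; replicates: singlicate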
PLCgamma1 ctr: PLC-gamma1 inhibition, counter-screen for PLC-beta3 hits; inhibition, % at 12.3 µM; shares compounds with PLCg1 inh; purified PLC-gamma1, fluorogenic substrate, fluorescence; 3,300 tested, 3.1% active
PLCb3 confirm: human PLC-beta3 inhibition, confirmation; shares compounds with PLCg1 inh; inhibition, % at 12.3 µM; purified PLC-beta3, fluorogenic substrate fluorescence; 3,300 tested, 1% active; in the data active means inhibition above about 11%
An asterisk follows results filed as active; . = not tested or not shown. Hits are enriched below; roughly 1.9% of the tested compounds scored in any of these assays. Unless noted, no stated cut-off is given here; in the data, active means inhibition above about 9.5%; inactive means the rest.

SMILES	sPLA2-III inh	PLCb3 inh	PLCg1 inh	DAGLB inhibitor	Tb MetRS inh	PLCgamma1 ctr	PLCb3 confirm
CCCCc1c(-c2ccccc2OC)ncn1Cc1ccccc1C	-12	1	2	.	.	.	.
O=c1[nH]cnc2nn(C3OC(CO)C(O)C3O)nc12 (stereo not given)	13	1	4	.	.	.	.
CC(C)(C)OC(=O)C[C@H]1C/C=C\C[C@H](CC(=O)N[C@H](CO)Cc2ccccc2)C(=O)N[C@@H](Cc2ccccc2)COC1=O	2	13*	14*	-4	0	1	2
C[C@@H]1C=CCCO[C@]12C(=O)N(Cc1ccc(F)cc1)c1ccccc12	2	2	1	.	.	.	.
COc1nc(OC)nc(N2CCC(C(=O)NCc3cccc(OC)c3OC)CC2)n1	2	3	3	.	.	.	.
Cc1ccccc1CN1[C@@H](C)[C@H](c2ccccc2)Oc2cccc(NCCc3ccccc3)c2S1(=O)=O	2	1	4	.	.	.	.
CC(=O)Nc1ccc(SC[C@H](Cc2ccccc2)N2CC[C@@H](C(C)(C)C)CCC2=O)cc1	-8	3	11*	0	0	3	3
CCCN1CCC(C(=O)NC(c2ccc(Cl)cc2)c2ccsc2)CC1 (stereo not given)	-1	2	9.7*	.	0	-3	2
O=C(Nc1cccnc1)c1ccc(Oc2ccccc2)cc1	-12	-1	0	-2	0	.	.
Cc1ccc(SCc2ccc(C(=O)Nc3cc([N+](=O)[O-])ccc3C)cc2)cc1	6	6	12*	-7	0	-2	-1
Nc1cc(Nc2ccccc2)c2nonc2c1[N+](=O)[O-]	0	2	11*	3	1	2	1
O=C(O)c1ccc([N+](=O)[O-])cc1	-4	-3	13*	-1	0	-1	3
CSc1ncccc1C(=O)OCC(=O)N1CC2(C)CC1CC(C)(C)C2 (stereo not given)	-3	2	-1	-6	0	.	.
CCNC(=O)Nc1ccc2c(c1)C(=O)N(C)[C@H]1CC[C@H](CC(=O)N[C@H](C)c3ccccc3)O[C@@H]1CO2	-26	7	9.5*	.	.	11*	12*
CCC1CO/C(=C(\C(Cl)=C(Cl)Cl)[N+](=O)[O-])N1 (stereo not given)	8	8	9.7*	.	-1	2	9
O=C(CN(c1ccccc1Cl)S(=O)(=O)c1ccccc1)NC1CC2CCC1C2 (stereo not given)	-8	14*	6	-1	0	-3	-51
O=C(CCl)Nc1ccc(C(=O)NCC2COc3ccccc3O2)cc1 (stereo not given)	0	0	-3	.	.	.	.
CCOC(=O)C1=NOC(C(C)=O)(C(=O)Nc2cc(C)cc(C)c2)C1 (stereo not given)	-2	-2	-3	.	.	.	.
CCCS(=O)(=O)N1CCCC(c2nc(-c3cccc(OC)c3)no2)C1 (stereo not given)	-10	-3	-2	-1	-1	.	.
CCOC(=O)CNC(=O)C(Cc1ccc2c(c1)OCO2)NC(C)=O (stereo not given)	1	0	2	.	.	.	.
Cc1cc(Cl)c(S(=O)(=O)N2CCCC2)cc1OCC(=O)NC1CCCCC1	-7	12*	7	2	-1	1	-2
CCOc1cc(CNCC2CCCN2CC)cc(Cl)c1OC (stereo not given)	12	1	12*	0	0	-1	-1
COc1cccc(CNC(=O)COC(=O)c2c(NC(C)=O)sc(C)c2C)c1	-6	2	2	0	0	.	.
CN1C(=O)c2cc(NS(=O)(=O)c3ccc(F)cc3)ccc2OC[C@H]2O[C@@H](CC(=O)NCC(F)(F)F)CC[C@@H]21	-40	7	12*	.	.	13*	17*
O=C(NCCc1ccc(O)cc1)c1[nH]c(C(F)(F)F)nc1-c1ccccc1	-6	4	13*	.	0	-8	-5
SMILES	sPLA2-III inh	PLCb3 inh	PLCg1 inh	DAGLB inhibitor	Tb MetRS inh	PLCgamma1 ctr	PLCb3 confirm
CC(C)(C)C(=O)N1CCC[C@]2(CC[C@H](CCC#N)O2)C1	5	-2	0	.	.	.	.
C#CCOCCOCCOCCNc1nc(N2CCN(C(=O)[C@H](CCCN=C(N)N)n3cc(C(N)[C@@H](C)CC)nn3)CC2)nc(N2CCN(C(=O)[C@H](CC(N)=O)n3cc([C@@H](N)C(C)C)nn3)CC2)n1 (stereo not given in full)	8	14*	4	-2	0	-1	-2
COC(=O)c1c(C)c2c(C)cc3ccccn3c-2c1C(=O)OC	12	-20	-18	0	-1	.	.
CC(=O)Nc1ccc(S(=O)(=O)NC2CC(=O)N(c3ccc(C)c(C)c3)C2)cc1 (stereo not given)	-12	-3	12*	-3	0	-2	0
O=C(Nc1ccccc1N1CCOCC1)c1ccc(Cl)c(S(=O)(=O)NCc2ccco2)c1	-7	-3	9.7*	0	0	-4	-4
CCN(CC)S(=O)(=O)c1ccc(N/N=C(\C)c2ccc3c(c2)OCO3)c([N+](=O)[O-])c1	-6	3	2	-2	-1	.	.
O=S(=O)(c1ccc(C(F)(F)F)cc1)N1CCCc2nc(-c3ccc(Br)cc3)ccc21	5	-15	-11	.	.	.	.
CC(C)Oc1cccc(-c2csc(N3CCC(C(N)=O)CC3)n2)c1	6	-4	0	.	.	.	.
COc1ccc(C(=O)OCC(=O)c2ccc3c(c2)NC(=O)CO3)cc1OC	5	1	0	1	0	.	.
Cc1cc(Nc2ccc(Cl)c(C(F)(F)F)c2)cc(=O)n1-c1ccc(Cl)c(C(F)(F)F)c1	-10	-72	-45	.	.	.	.
CC(/C=N/n1c(-c2ccc(C)cc2)n[nH]c1=S)=C\c1ccco1	6	-5	4	-6	0	.	.
O=C1CC(N2CCN(Cc3ccccc3)CC2)C(=O)N1c1ccccc1 (stereo not given)	1	5	11*	-4	0	-9	-1
Cc1cc(C)nc(NC(=S)N2CCN(c3ccc(Cl)c(Cl)c3)CC2)c1	9	2	1	.	.	.	.
Cc1cccc(OC[C@@H](O)CN2CCC(C(O)(c3ccccc3)c3ccccc3)CC2)c1	-12	2	2	.	.	.	.
O=C(CN(c1cccc([N+](=O)[O-])c1)S(=O)(=O)c1ccccc1)NCc1cccnc1	-3	-2	1	1	-1	.	.
CCOC(=O)CN1C(=O)c2ccccc2C1=O	-4	2	0	-2	0	.	.
O=C(NN=C(c1ccccc1)c1ccccn1)c1ccccc1	-6	0	9.7*	1	0	0	1
CCOC(=O)[C@@]12CCCC=C1N(CCc1ccc(Cl)cc1)C(=O)[C@H]2CC(=O)NCc1cccs1	-10	3	-1	.	.	.	.
O=P(Cc1cc[n+]([O-])cc1)(c1ccccc1)c1ccccc1	0	11*	7	-3	-1	-3	1
CC(C)N(Cc1nc(-c2ccccc2)no1)C(=O)CN(C)S(=O)(=O)c1ccccc1	13	6	9.6*	-3	-2	8	0

Source: PubChem
